Experimental data published in ChEMBL document CHEMBL4196128 (ACS Med Chem Lett, 2018).

Columns and labels:
hERG (KCNH2) [1] = target: T1, hERG (KCNH2) (Homo sapiens, UniProt Q12809); assay: Inhibition of human ERG at 10 uM by IonWork assay relative to control
Cytochrome P450 3A4 [2] = target: T2, Cytochrome P450 3A4 (Homo sapiens, UniProt P08684); assay: Inhibition of CYP3A4 (unknown origin) preincubated followed by substrate addition; assay type: ADME
[3] = target: T3, Mitogen-activated protein kinase; ERK1/ERK2 (Homo sapiens) (UniProt P27361+P28482); assay: Inhibition of ERK1/2 in human A2058 cells assessed as reduction in RSK phosphorylation after 24 hrs by Western blot analysis; assay type: cell-based
Outline: (§1)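 A2058 melanoma cells were treated across a compound dose range. pERK1/2 and pRSK levels were detected by Western blot analysis.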

Cytochrome P450 2C19 = Cytochrome P450 2C19 (Homo sapiens, UniProt P33261); assay: Inhibition of CYP2C19 (unknown origin) preincubated followed by substrate addition; assay type: ADME
A2058 = assay: Antiproliferative activity against human A2058 cells harboring BRAF V600E/D mutant measured after 4 days; assay type: functional, cell-based; settings: A2058, 96 h
[4] = Volume of distribution at steady state in CD1 mouse at 10 mg/kg, iv; assay type: ADME, organism-based; settings: in vivo, read-out: Vdss
Outline: (§2)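 Intravenous dosing in male CD1 mice (10 mg/kg, n = 30), Sprague–Dawley rats (3 mg/kg, n = 3), beagle dogs (3 mg/kg, n = 3) and cynomolgus monkeys (1 mg/kg, n = 3). Vehicle was aqueous 20% hydroxypropyl-β-cyclodextrin. Mean residence time and steady-state volume of distribution were taken from plasma concentration–time profiles as mean parameters.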

[5] = Protein binding in mouse plasma at 10 uM; assay type: ADME, cell-free; settings: read-out: PPB
hERG (KCNH2) [6] = target: T1, hERG (KCNH2); assay: Inhibition of human ERG at 1.5 mg/ml by binding assay relative to control; parameters: dose or concentration left out as unconfirmed
Cavia porcellus [7] = assay: Cardiotoxicity in telemetered guinea pig assessed as changes in PR interval at 30 to 100 mg/kg; assay type: toxicity, organism-based; settings: in vivo
Outline: (§3)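 Telemetered guinea pigs were exposed at 30 and 100 mg/kg. Electrocardiographic PR, QRS and QT/QTc intervals were monitored for changes related to the test article, and exposure was referenced to total Cmax.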

[8] = target: T3, Mitogen-activated protein kinase; ERK1/ERK2 (Homo sapiens); assay: Inhibition of ERK1/2 phosphorylation in human A2058 cells after 24 hrs by Western blot analysis; assay type: cell-based; outline: as §1
hERG (KCNH2) [9] = target: T1, hERG (KCNH2); assay: Inhibition of human ERG at 5 mg/ml by binding assay relative to control; parameters: dose or concentration left out as unconfirmed
[10] = Oral bioavailability in Sprague-Dawley rat at 10 mg/kg; assay type: ADME, organism-based; settings: in vivo
Outline: (§4)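 Oral dosing in male CD1 mice (30 mg/kg, n = 27), Sprague–Dawley rats (10 mg/kg, n = 3), beagle dogs (30 mg/kg, n = 3) and cynomolgus monkeys (10 mg/kg, n = 3). Mean Tmax was read from plasma concentration–time data. Bioavailability was derived from oral AUC(0–∞) compared with intravenous AUC.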

[11] = Clearance in Sprague-Dawley rat at 3 mg/kg, iv; assay type: ADME, organism-based; settings: in vivo
Outline: (§5)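 The compound was given intravenously as an aqueous solution in 20% hydroxypropyl-β-cyclodextrin. Animals were male CD1 mice (10 mg/kg, n = 30), Sprague–Dawley rats (3 mg/kg, n = 3), beagle dogs (3 mg/kg, n = 3) and cynomolgus monkeys (1 mg/kg, n = 3). Plasma concentration–time data gave mean AUC(0–∞), half-life, mean residence time, clearance and Vd,ss.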

Cytochrome P450 2C8 [12] = target: T4, Cytochrome P450 2C8 (Homo sapiens, UniProt P10632); assay: Inhibition of CYP2C8 (unknown origin) preincubated followed by substrate addition; assay type: ADME
T4 sequence (P10632 whole entry): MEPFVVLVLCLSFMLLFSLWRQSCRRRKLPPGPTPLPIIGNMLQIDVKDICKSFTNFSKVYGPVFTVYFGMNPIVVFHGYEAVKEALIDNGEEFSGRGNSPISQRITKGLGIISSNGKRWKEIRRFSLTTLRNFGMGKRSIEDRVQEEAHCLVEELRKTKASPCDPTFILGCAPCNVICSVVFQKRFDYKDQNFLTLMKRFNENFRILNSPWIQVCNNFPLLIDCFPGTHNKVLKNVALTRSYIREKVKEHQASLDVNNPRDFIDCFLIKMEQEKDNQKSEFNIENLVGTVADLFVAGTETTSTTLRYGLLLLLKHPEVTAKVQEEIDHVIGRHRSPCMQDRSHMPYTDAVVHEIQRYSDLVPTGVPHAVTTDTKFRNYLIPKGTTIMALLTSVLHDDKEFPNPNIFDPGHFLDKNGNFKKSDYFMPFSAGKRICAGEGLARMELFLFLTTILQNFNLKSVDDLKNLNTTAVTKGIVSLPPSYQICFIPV

[13] = Tmax in CD1 mouse at 30 mg/kg, po; assay type: ADME, organism-based; settings: in vivo; outline: as §4
[14] = target: T3, Mitogen-activated protein kinase; ERK1/ERK2 (Homo sapiens); assay: Inhibition of ERK1/2 phosphorylation in human A2058 cells at 30 nM after 24 hrs by Western blot analysis relative to control; assay type: cell-based; outline: as §1
[15] = Half life in CD1 mouse at 10 mg/kg, iv; assay type: ADME, organism-based; settings: in vivo; outline: as §5
[16] = Oral bioavailability in Beagle dog at 30 mg/kg; assay type: ADME, organism-based, Canis lupus familiaris; settings: in vivo; outline: as §4
Cytochrome P450 2C8 [17] = target: T4, Cytochrome P450 2C8; assay: Inhibition of CYP2C8 (unknown origin) co-incubated with substrate; assay type: ADME
[18] = Volume of distribution at steady state in monkey at 1 mg/kg, iv; settings: cynomolgus monkey, in vivo, read-out: Vdss
[19] = Mean residence time in CD1 mouse at 10 mg/kg, iv; assay type: ADME, organism-based; settings: in vivo; outline: as §2
[20] = Half life in Beagle dog at 3 mg/kg, iv; assay type: ADME, organism-based, Canis lupus familiaris; settings: in vivo; outline: as §5
Cytochrome P450 3A4 [21] = target: T2, Cytochrome P450 3A4; assay: Inhibition of CYP3A4 (unknown origin) co-incubated with substrate; assay type: ADME
COLO 205 = assay: Antiproliferative activity against human COLO205 cells harboring BRAF V600E/D mutant measured after 4 days; assay type: functional, cell-based; settings: COLO 205, 96 h
[22] = Half life in monkey at 1 mg/kg, iv; settings: cynomolgus monkey, in vivo
[23] = Oral bioavailability in monkey at 10 mg/kg; settings: cynomolgus monkey, in vivo
Cytochrome P450 2C9 = Cytochrome P450 2C9 (Homo sapiens, UniProt P11712); assay: Inhibition of CYP2C9 (unknown origin) preincubated followed by substrate addition; assay type: ADME
Cavia porcellus [24] = assay: Cardiotoxicity in telemetered guinea pig assessed as changes in QRS interval at 30 to 100 mg/kg; assay type: toxicity, organism-based; settings: in vivo; outline: as §3
hERG (KCNH2) [25] = target: T1, hERG (KCNH2); assay: Inhibition of human ERG at 1 uM by IonWork assay relative to control
Cavia porcellus [26] = assay: Cardiotoxicity in telemetered guinea pig assessed as changes in QTc interval at 30 to 100 mg/kg; assay type: toxicity, organism-based; settings: in vivo; outline: as §3
HT-29 = assay: Antiproliferative activity against human HT-29 cells harboring BRAF V600E/D mutant measured after 4 days; assay type: functional, cell-based; settings: HT-29, 96 h
Cytochrome P450 2D6 = Cytochrome P450 2D6 (Homo sapiens, UniProt P10635); assay: Inhibition of CYP2D6 (unknown origin) preincubated followed by substrate addition; assay type: ADME
[27] = target: Mitogen-activated protein kinase 1 (Homo sapiens, UniProt P28482); assay: Inhibition of ERK2 (unknown origin) using peptide substrate measured after 45 mins by IMAP assay
Chain of Mitogen-activated protein kinase 1 (P28482 whole entry): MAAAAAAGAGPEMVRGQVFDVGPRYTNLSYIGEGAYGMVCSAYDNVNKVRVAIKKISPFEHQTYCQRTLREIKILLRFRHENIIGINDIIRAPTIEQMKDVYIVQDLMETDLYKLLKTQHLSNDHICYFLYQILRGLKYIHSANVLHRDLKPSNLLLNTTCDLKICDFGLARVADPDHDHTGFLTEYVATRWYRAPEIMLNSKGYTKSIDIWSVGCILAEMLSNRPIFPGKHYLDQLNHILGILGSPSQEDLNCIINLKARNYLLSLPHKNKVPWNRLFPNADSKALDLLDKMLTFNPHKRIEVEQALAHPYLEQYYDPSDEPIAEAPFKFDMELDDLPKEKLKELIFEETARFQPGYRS

T3 sequence (P27361 whole entry, looked up): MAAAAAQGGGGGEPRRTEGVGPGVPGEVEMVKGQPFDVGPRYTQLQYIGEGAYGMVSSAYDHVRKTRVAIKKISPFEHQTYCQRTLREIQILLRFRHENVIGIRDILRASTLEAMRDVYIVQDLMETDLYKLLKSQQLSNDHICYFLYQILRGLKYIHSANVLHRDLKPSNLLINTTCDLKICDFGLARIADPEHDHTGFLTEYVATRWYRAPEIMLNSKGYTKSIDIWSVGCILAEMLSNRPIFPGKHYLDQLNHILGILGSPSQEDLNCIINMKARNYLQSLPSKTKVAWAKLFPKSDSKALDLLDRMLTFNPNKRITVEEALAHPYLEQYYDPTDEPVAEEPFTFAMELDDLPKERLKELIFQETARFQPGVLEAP
T3 sequence (P28482 whole entry, looked up): as the sequence (P28482 whole entry) above
T1 sequence (Q12809 whole entry): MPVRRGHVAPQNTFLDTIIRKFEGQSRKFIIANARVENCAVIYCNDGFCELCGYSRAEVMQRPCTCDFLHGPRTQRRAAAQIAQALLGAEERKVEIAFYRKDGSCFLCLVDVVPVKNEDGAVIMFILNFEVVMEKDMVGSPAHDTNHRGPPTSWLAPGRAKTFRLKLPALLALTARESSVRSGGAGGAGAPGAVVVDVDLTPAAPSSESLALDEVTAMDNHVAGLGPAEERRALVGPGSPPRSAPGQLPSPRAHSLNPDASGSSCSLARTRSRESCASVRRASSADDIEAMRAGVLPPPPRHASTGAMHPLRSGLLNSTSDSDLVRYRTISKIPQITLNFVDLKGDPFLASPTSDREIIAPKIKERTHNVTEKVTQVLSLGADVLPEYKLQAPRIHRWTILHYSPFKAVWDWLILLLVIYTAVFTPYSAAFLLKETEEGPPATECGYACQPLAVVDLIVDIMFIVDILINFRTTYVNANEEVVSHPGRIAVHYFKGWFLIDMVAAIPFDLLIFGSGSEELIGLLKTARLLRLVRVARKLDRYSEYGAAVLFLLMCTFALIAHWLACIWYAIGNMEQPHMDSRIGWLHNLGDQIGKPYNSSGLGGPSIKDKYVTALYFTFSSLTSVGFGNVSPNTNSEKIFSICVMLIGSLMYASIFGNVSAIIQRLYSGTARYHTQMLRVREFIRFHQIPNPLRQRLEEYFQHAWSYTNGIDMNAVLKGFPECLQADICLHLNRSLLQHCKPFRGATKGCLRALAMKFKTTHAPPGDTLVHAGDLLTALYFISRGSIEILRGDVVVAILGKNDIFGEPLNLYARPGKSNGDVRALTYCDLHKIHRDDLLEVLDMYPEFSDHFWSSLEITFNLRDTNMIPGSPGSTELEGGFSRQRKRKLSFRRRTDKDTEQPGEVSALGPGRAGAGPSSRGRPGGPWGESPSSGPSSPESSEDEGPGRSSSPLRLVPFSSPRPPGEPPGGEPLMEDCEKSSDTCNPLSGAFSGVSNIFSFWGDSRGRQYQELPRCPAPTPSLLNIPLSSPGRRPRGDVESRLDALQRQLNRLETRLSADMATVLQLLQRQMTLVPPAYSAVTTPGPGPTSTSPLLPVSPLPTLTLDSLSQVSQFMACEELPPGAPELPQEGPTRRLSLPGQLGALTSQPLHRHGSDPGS
T2 sequence (P08684 whole entry): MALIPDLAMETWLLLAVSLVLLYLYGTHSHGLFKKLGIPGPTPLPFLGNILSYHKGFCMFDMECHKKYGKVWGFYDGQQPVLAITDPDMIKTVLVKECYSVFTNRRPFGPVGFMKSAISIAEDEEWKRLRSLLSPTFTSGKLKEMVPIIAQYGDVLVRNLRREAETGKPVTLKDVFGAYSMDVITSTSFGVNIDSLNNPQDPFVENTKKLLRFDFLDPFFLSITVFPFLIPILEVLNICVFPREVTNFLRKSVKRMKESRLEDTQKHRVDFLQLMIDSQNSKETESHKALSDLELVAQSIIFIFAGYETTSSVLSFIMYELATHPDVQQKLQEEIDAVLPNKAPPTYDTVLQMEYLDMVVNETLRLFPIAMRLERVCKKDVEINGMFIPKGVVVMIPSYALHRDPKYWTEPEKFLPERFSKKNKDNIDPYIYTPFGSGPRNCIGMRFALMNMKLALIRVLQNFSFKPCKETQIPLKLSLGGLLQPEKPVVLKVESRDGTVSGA
Chain of Cytochrome P450 2C19 (P33261 whole entry): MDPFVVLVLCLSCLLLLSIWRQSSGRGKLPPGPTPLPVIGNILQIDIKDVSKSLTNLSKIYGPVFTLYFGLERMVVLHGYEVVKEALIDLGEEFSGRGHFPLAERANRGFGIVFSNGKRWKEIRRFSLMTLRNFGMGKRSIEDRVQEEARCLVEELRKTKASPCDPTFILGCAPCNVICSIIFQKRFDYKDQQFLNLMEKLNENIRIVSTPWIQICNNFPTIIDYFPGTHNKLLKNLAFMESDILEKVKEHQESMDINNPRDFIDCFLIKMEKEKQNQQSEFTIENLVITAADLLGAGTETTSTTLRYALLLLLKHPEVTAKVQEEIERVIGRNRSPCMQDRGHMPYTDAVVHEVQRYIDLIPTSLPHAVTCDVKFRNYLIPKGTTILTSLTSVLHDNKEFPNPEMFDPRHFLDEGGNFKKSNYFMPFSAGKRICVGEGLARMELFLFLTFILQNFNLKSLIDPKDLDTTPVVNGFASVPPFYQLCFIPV
Chain of Cytochrome P450 2D6 (P10635 whole entry): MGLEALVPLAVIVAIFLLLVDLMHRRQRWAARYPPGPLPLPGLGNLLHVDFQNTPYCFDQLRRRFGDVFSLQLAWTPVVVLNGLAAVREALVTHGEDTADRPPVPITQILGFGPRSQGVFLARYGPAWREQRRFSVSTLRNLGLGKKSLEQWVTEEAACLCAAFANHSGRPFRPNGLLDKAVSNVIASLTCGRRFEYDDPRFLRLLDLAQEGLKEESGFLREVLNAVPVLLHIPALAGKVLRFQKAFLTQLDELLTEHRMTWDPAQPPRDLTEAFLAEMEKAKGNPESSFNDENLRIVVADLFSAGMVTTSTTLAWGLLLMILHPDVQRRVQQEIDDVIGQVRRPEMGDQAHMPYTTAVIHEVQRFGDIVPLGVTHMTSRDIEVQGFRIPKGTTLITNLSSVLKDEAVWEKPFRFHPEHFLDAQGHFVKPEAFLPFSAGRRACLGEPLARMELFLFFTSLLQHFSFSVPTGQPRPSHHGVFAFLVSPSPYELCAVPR
Chain of Cytochrome P450 2C9 (P11712 whole entry): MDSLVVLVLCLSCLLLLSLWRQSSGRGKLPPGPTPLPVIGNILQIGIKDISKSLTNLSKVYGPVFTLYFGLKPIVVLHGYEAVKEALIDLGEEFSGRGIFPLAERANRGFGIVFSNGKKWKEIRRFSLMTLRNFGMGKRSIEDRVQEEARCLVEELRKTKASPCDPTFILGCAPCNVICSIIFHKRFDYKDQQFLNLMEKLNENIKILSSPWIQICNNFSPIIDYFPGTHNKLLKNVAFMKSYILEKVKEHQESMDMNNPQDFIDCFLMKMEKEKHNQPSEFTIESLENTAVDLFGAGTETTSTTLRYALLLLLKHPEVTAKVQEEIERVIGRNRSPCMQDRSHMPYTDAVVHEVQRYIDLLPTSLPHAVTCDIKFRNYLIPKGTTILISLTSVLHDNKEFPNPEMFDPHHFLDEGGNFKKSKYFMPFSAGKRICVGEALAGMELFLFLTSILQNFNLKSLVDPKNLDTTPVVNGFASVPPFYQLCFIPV

Structure (SMILES): CS[C@@]1(C(=O)Nc2ccc3[nH]nc(-c4ccc(OC(C)C)nc4)c3c2)CCN(CC(=O)N2CC=C(c3ccc(-c4ncn(C)n4)cc3)CC2)C1 [MK-8353]
- inhibition at 10 µM (hERG (KCNH2) [1]): -0.2%
- IC50 (Cytochrome P450 3A4 [2]): 1700 nM
- inhibition [3]: Dose-dependent effect
- inhibition (INH) (Cytochrome P450 2C19): Not Active
- IC50 (A2058): 371 nM
- Vd [4]: 3.3 L/kg
- fraction unbound at 10 µM [5]: < 0.01
- inhibition (hERG (KCNH2) [6]): -3.5%
- Activity (Cavia porcellus [7]): Non-Toxic
- inhibition [8]: Dose-dependent effect
- inhibition (hERG (KCNH2) [9]): 6%
- bioavailability [10]: 50%
- clearance [11]: 1 mL/min/kg
- IC50 (Cytochrome P450 2C8 [12]): 3500 nM
- Tmax [13]: 1 h
- inhibition [14]: 100%
- half-life [15]: 1.8 h
- bioavailability [16]: 23%
- IC50 (Cytochrome P450 2C8 [17]): > 5000 nM
- Vd [18]: 2 L/kg
- MRT [19]: 1.5 h
- half-life [20]: 2.8 h
- IC50 (Cytochrome P450 3A4 [21]): > 5000 nM
- IC50 (COLO 205): 23 nM
- half-life [22]: 1.3 h
- bioavailability [23]: 2%
- IC50 (Cytochrome P450 2C9): > 5000 nM
- Activity (Cavia porcellus [24]): Non-Toxic
- inhibition at 1 µM (hERG (KCNH2) [25]): -1.7%
- Activity (Cavia porcellus [26]): Non-Toxic
- IC50 (HT-29): 51 nM
- inhibition (INH) (Cytochrome P450 2D6): Not Active
- IC50 [27]: 7 nM
